Active and inactive are the calls of the source. The rule behind the calls is not given here.

For orientation: EC50 means the concentration at which the effect is half-maximal. As usually defined, the inhibition is the share of the control response that was lost under treatment.

The subject of data set [1] is Hepatitis C virus. The data set is described as follows: Enhancement of HCV RNA replication in OR6 cells after 72 hrs by luciferase reporter assay. To be noted: Hepacivirus hominis. It counts as functional, organism-based. The essentials:
(§1)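 OR6 cells (HuH-7 carrying genome-length HCV-O genotype 1b RNA with a Renilla luciferase-NeoR fusion) are seeded in triplicate, 1.0–1.5 × 10^4 per well, and grown 24 h. Nutrients are then added for 72 h, or 24 h in the time course. Renilla luciferase is read from cell lysates and expressed as % of untreated cells. Liposoluble nutrients are carried in DMSO or ethanol at 0.1% final. EC50 is obtained by sigmoid regression.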

The subject of data set [2] is Hepatitis C virus. The data set is described as follows: Antiviral activity against HCV assessed as inhibition of HCV RNA replication in OR6 cells after 72 hrs by luciferase reporter assay. Format: functional, organism-based, Hepacivirus hominis. The following applies: OR6, 72 h. The essentials:
as §1
(In general: Reporter assays use an easily measured gene product as a stand-in for the process of interest.)

Data set [3] is described as follows: Cytotoxicity against human OR6 cells after 72 hrs. Format: cell-based. The following applies: or6, 72 h. The essentials: (§2)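 For viability, OR6 cells are plated in triplicate and grown 24 h: 4.5–5 × 10^4 cells (72 h assay) or 1–1.5 × 10^4 cells (120 h assay). Nutrients are then applied for 72 or 120 h. Viable cells are counted by trypan blue exclusion and expressed as % of the untreated cell number.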

The subject of data set [4] is Hepatitis C virus. The data set is described as follows: Antiviral activity against HCV assessed as inhibition of HCV RNA replication in OR6 cells after 24 hrs by luciferase reporter assay. Format: functional, organism-based. To be noted: Hepacivirus hominis. The essentials: as §1
Data set [5] can be described thus: Cytotoxicity against human OR6 cells after 120 hrs. It counts as cell-based. The following applies: or6, 120 h. The essentials: as §2
In data set [6] the test system is Hepatitis C virus. The data set is described as follows: Antiviral activity against HCV assessed as suppression of HCV RNA replication in ORN/C-5B/KE/poly cells after 72 hrs by luciferase reporter assay. Format: functional. To be noted: Hepacivirus hominis. The essentials: (§3)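 Polyclonal HuH-7 lines carrying either genome-length (ORN/C-5B/KE/poly) or subgenomic (ORN/3-5B/KE/poly) HCV-O genotype 1b RNA with a Renilla luciferase reporter are kept in DMEM with 10% FBS and G418 300 μg/ml. They are treated as in the OR6 assay for 72 h. Renilla luciferase is then measured and expressed as % of untreated cells.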

The subject of data set [7] is Hepatitis C virus. The data set is described as follows: Antiviral activity against HCV assessed as suppression of HCV RNA replication in ORN/3-5B/KE/poly cells after 72 hrs by luciferase reporter assay. Format: functional, organism-based. The following applies: Hepacivirus hominis. The essentials:
as §3

Data set [8] is described as follows: Cytotoxicity against human OR6 cells after 120 hrs by cell viability assay. It counts as cell-based. To be noted: or6, 120 h. The essentials:
as §2

For data set [9], the system named is Hepatitis C virus. The data set is described as follows: Antiviral activity against HCV assessed as inhibition of HCV RNA replication in OR6 cells at 50 uM after 120 hrs by luciferase reporter assay. Format: functional, Hepacivirus hominis. The following applies: OR6, 120 h. The essentials: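 The time course uses OR6 cells (HuH-7, genome-length HCV genotype 1b RL reporter), 0.5 × 10^4 cells per well in triplicate, grown 24 h before exposure. Treatment runs 120 h at the stated 50 μM. Renilla luciferase activity in lysates is given as % of untreated control.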

The subject of data set [10] is Hepatitis C virus. Nature of the data set: Enhancement of HCV RNA replication in ORN/3-5B/KE/poly cells after 72 hrs by luciferase reporter assay. It counts as functional, organism-based. The following applies: Hepacivirus hominis. The essentials: as §3
For data set [11], the system named is Hepatitis C virus. The data set is described as follows: Enhancement of HCV RNA replication in ORN/C-5B/KE/poly cells after 72 hrs by luciferase reporter assay. It counts as functional, organism-based. The following applies: Hepacivirus hominis. The essentials: as §3

For the compound `CC1=C(/C=C/C(C)=C/C=C/C(C)=C/CO)C(C)(C)CCC1`, in the data set with Hepatitis C virus [1], the result was Active.

On to `O=C1O[C@H]([C@@H](O)CO)C(O)=C1O`, for which, in the data set on Hepatitis C virus [1], the result was Active.

With `O=[Se](=O)(O)O`, the result in the data set on Hepatitis C virus [1] was Active.

For `CCCCC/C=C\C/C=C\C/C=C\C/C=C\CCCC(=O)O` [ARACHIDONIC ACID], the concentration giving a half-maximal response (EC50) in the data set with Hepatitis C virus [2] amounted to 22.1 µM.

On to `CC1=C(/C=C/C(C)=C/C=C/C(C)=C/C=C/C=C(C)/C=C/C=C(C)/C=C/C2=C(C)CCCC2(C)C)C(C)(C)CCC1` [BETA CAROTENE], for which the Activity entry in data set [3], in [5] and in data set [8] was “Non-toxic” each time. For the same compound, the EC50 in the data set on Hepatitis C virus [2] amounted to 6.3 µM. In addition, the outcome in the data set on Hepatitis C virus [4], in the data set on Hepatitis C virus [6] and with Hepatitis C virus [7] was Active.

Regarding `CC/C=C\C/C=C\C/C=C\C/C=C\C/C=C\C/C=C\CCC(=O)O` [DOCONEXENT], the EC50 in the data set on Hepatitis C virus [2] was 37 µM.

For the compound `C=C1CC[C@H](O)C/C1=C/C=C1\CCC[C@]2(C)[C@@H]([C@H](C)/C=C/[C@H](C)C(C)C)CC[C@@H]12` [ERGOCALCIFEROL], the Activity entry in [3], in [5] and in data set [8] was “Non-toxic” in each case. Also, the EC50 in the data set on Hepatitis C virus [2] is 3.8 µM. In addition, the result with Hepatitis C virus [4], with Hepatitis C virus [6] and in the data set on Hepatitis C virus [7] was Active.

Take `CC/C=C\C/C=C\C/C=C\C/C=C\C/C=C\CCCC(=O)O` [ICOSAPENT]: the EC50 with Hepatitis C virus [2] was 36.2 µM.

As for `CCCCC/C=C\C/C=C\CCCCCCCC(=O)O` [LINOLEIC ACID], the Activity entry in [3], in [5] and in data set [8] was “Non-toxic” each time. For the same compound, the EC50 with Hepatitis C virus [2] is 20.2 µM. In addition, the outcome with Hepatitis C virus [6] and in the data set with Hepatitis C virus [7] was Active. The inhibition at 50 µM in the data set with Hepatitis C virus [9] amounted to 90%.

For VITAMIN E, the outcome in the data set on Hepatitis C virus [10] was inactive. Besides, the result in the data set on Hepatitis C virus [1], with Hepatitis C virus [11] and in the data set with Hepatitis C virus [6] was Active.

The record behind these values is ChEMBL document CHEMBL1144469, “Comprehensive analysis of the effects of ordinary nutrients on hepatitis C virus RNA replication in cell culture” (Antimicrob Agents Chemother, 2007).
